Structures are written as SMILES.

Common to all, as to design: scale not given: the % may be the effect or the level left
Test [1] can be described thus: Antiplatelet activity against rabbit platelets assessed as inhibition of PAF-induced platelet aggregation at 25 ug/ml preincubated for 3 mins by turbidimetric method. It counts as functional, Oryctolagus cuniculus. In a few lines: (§1)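 Washed rabbit platelets were preincubated with test sample or 0.5% DMSO vehicle for 3 min at 37 °C. Inducers were thrombin 0.1 U/mL, arachidonic acid 100 μM, collagen 10 μg/mL or PAF 2 nM. Turbidimetric read-out took platelet suspension absorbance as 0% and platelet-free Tyrode's as 100% aggregation, measured at 6 min. Results are mean ± SEM with n per entry.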

The test system of test [2] is Aorta. Kind of test: Vasorelaxation activity in rat aorta assessed as inhibition of K+-induced contraction at 12.5 ug/ml preincubated for 15 mins relative to control. Type of test: functional. In a few lines:
(§2)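 Rat aorta was preincubated with test sample or 0.1% DMSO vehicle at 37 °C for 15 min. Contraction was then evoked with high K+ (80 mM) or norepinephrine (3 μM). Response is expressed as percent of control contraction, mean ± SEM, n = 3.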

Test [3] concerns Aorta. Kind of test: Vasorelaxation activity in rat aorta assessed as inhibition of K+-induced contraction at 3.8 ug/ml preincubated for 15 mins relative to control. It counts as functional. In a few lines:
as §2

Test [4] has as its system Aorta. Put plainly: Vasorelaxation activity in rat aorta assessed as inhibition of norepinephrine-induced phasic contraction at 12.5 ug/ml preincubated for 15 mins relative to control. It counts as functional. In a few lines: as §2
For test [5], the system named is Aorta. Put plainly: Vasorelaxation activity in rat aorta assessed as inhibition of norepinephrine-induced tonic contraction at 12.5 ug/ml preincubated for 15 mins relative to control. It counts as functional. In a few lines:
as §2

Test [6] can be described thus: Antiplatelet activity against rabbit platelets assessed as inhibition of thrombin-induced platelet aggregation at 25 ug/ml preincubated for 3 mins by turbidimetric method. Type of test: functional, Oryctolagus cuniculus. In a few lines: as §1
The nature of test [7]: Antiplatelet activity against rabbit platelets assessed as inhibition of arachidonic acid-induced platelet aggregation at 25 ug/ml preincubated for 3 mins by turbidimetric method. Type of test: functional, Oryctolagus cuniculus. In a few lines: as §1
A short description of test [8]: Antiplatelet activity against rabbit platelets assessed as inhibition of collagen-induced platelet aggregation at 25 ug/ml preincubated for 3 mins by turbidimetric method. Type of test: functional, Oryctolagus cuniculus. In a few lines:
as §1

The subject of test [9] is Aorta. Kind of test: Vasorelaxation activity in rat aorta assessed as inhibition of norepinephrine-induced phasic contraction at 1 ug/ml preincubated for 15 mins relative to control. Type of test: functional. In a few lines:
as §2

The test system of test [10] is Aorta. Kind of test: Vasorelaxation activity in rat aorta assessed as inhibition of norepinephrine-induced tonic contraction at 1 ug/ml preincubated for 15 mins relative to control. Type of test: functional. In a few lines: as §2
The nature of test [11]: Antiplatelet activity against rabbit platelets assessed as inhibition of PAF-induced platelet aggregation at 100 ug/ml preincubated for 3 mins by turbidimetric method. Type of test: functional, Oryctolagus cuniculus. In a few lines:
as §1

Test [12] is described as follows: Antiplatelet activity against rabbit platelets assessed as inhibition of PAF-induced platelet aggregation at 50 ug/ml preincubated for 3 mins by turbidimetric method. Type of test: functional, Oryctolagus cuniculus. In a few lines:
as §1

The nature of test [13]: Antiplatelet activity against rabbit platelets assessed as inhibition of PAF-induced platelet aggregation at 20 ug/ml preincubated for 3 mins by turbidimetric method. It counts as functional, Oryctolagus cuniculus. In a few lines:
as §1

Test [14] in a line: Antiplatelet activity against rabbit platelets assessed as inhibition of PAF-induced platelet aggregation at 10 ug/ml preincubated for 3 mins by turbidimetric method. It counts as functional, Oryctolagus cuniculus. In a few lines:
as §1

Test [15] relates to Aorta. Kind of test: Vasorelaxation activity in rat aorta assessed as inhibition of K+-induced contraction at 50 ug/ml preincubated for 15 mins relative to control. It counts as functional. In a few lines:
as §2

In test [16] the test system is Aorta. Put plainly: Vasorelaxation activity in rat aorta assessed as inhibition of K+-induced contraction at 15 ug/ml preincubated for 15 mins relative to control. Type of test: functional. In a few lines:
as §2

In test [17] the test system is Aorta. Kind of test: Vasorelaxation activity in rat aorta assessed as inhibition of norepinephrine-induced phasic contraction at 50 ug/ml preincubated for 15 mins relative to control. Type of test: functional. In a few lines:
as §2

Test [18] has as its system Aorta. Put plainly: Vasorelaxation activity in rat aorta assessed as inhibition of norepinephrine-induced tonic contraction at 50 ug/ml preincubated for 15 mins relative to control. Type of test: functional. In a few lines: as §2
A short description of test [19]: Antiplatelet activity against rabbit platelets assessed as inhibition of thrombin-induced platelet aggregation at 100 ug/ml preincubated for 3 mins by turbidimetric method. It counts as functional, Oryctolagus cuniculus. In a few lines: as §1
Test [20] is described as follows: Antiplatelet activity against rabbit platelets assessed as inhibition of thrombin-induced platelet aggregation at 50 ug/ml preincubated for 3 mins by turbidimetric method. It counts as functional, Oryctolagus cuniculus. In a few lines: as §1
Test [21] is described as follows: Antiplatelet activity against rabbit platelets assessed as inhibition of thrombin-induced platelet aggregation at 20 ug/ml preincubated for 3 mins by turbidimetric method. Type of test: functional, Oryctolagus cuniculus. In a few lines:
as §1

A short description of test [22]: Antiplatelet activity against rabbit platelets assessed as inhibition of thrombin-induced platelet aggregation at 10 ug/ml preincubated for 3 mins by turbidimetric method. It counts as functional, Oryctolagus cuniculus. In a few lines:
as §1

Test [23] is described as follows: Antiplatelet activity against rabbit platelets assessed as inhibition of arachidonic acid-induced platelet aggregation at 100 ug/ml preincubated for 3 mins by turbidimetric method. Type of test: functional, Oryctolagus cuniculus. In a few lines: as §1
The nature of test [24]: Antiplatelet activity against rabbit platelets assessed as inhibition of arachidonic acid-induced platelet aggregation at 20 ug/ml preincubated for 3 mins by turbidimetric method. Type of test: functional, Oryctolagus cuniculus. In a few lines:
as §1

Test [25] can be described thus: Antiplatelet activity against rabbit platelets assessed as inhibition of arachidonic acid-induced platelet aggregation at 10 ug/ml preincubated for 3 mins by turbidimetric method. Type of test: functional, Oryctolagus cuniculus. In a few lines:
as §1

Test [26] in a line: Antiplatelet activity against rabbit platelets assessed as inhibition of collagen-induced platelet aggregation at 100 ug/ml preincubated for 3 mins by turbidimetric method. It counts as functional, Oryctolagus cuniculus. In a few lines:
as §1

A short description of test [27]: Antiplatelet activity against rabbit platelets assessed as inhibition of collagen-induced platelet aggregation at 20 ug/ml preincubated for 3 mins by turbidimetric method. Type of test: functional, Oryctolagus cuniculus. In a few lines: as §1
The nature of test [28]: Antiplatelet activity against rabbit platelets assessed as inhibition of collagen-induced platelet aggregation at 10 ug/ml preincubated for 3 mins by turbidimetric method. It counts as functional, Oryctolagus cuniculus. In a few lines:
as §1

As to `COc1cccc2c1c1ccnc3ccc(=O)n2c31`, the Activity in test [1] stood at 84.8%; in the test on Aorta [2], 57.9%; in the test with Aorta [3], 74.5%; in the test with Aorta [4], 88.4%; in the test on Aorta [5], 78.9%; in test [6], 90.3%. For the same compound, the Activity in [7] is 80.4%; in [8], 76.3%.
For `COc1cc2nc(N3CCN(C(=O)c4ccco4)CC3)nc(N)c2cc1OC` [PRAZOSIN], the Activity in the test with Aorta [9] and in the test on Aorta [10] was 0% each time.
Regarding `CCC(=O)CC/C=C\CC/C=C/C=C/C(=O)NCC(C)C` [LANYUAMIDE II], the Activity in test [11] worked out at 0%; in [12] it was 0%; in test [13], 70.5%; in test [14], 77.8%; in the test with Aorta [15] it was 36.1%; in the test with Aorta [16] it was 72.5%. The Activity in the test on Aorta [17] worked out at 83.8%; in the test with Aorta [18] it was 78.5%; in [19] it was 0%; in test [20] it was 35.9%; in test [21], 75.2%; in test [22], 77.6%. The Activity in test [23] stood at 0%; in test [24], 0%; in [25], 44.2%; in test [26], 0%; in test [27], 0%; in test [28] it was 10.5%.

(Values after ChEMBL document CHEMBL1158680, “Chemical constituents and biological activities of the fruit of Zanthoxylum integrifoliolum” (1999).)
